Sampled rows, rich in hits. Any-hit rate of the full collection: about 2.3%.
EBNA-1 inhibitor – blocks EBNA-1 binding to DNA | EBNA-1 DNA binding, fluorescence polarization | inhibition, % at 14.8 µM | 300,000 compounds, 0.34% hits | AID 1950; in the data active = inhibition above about 28%
ZTA counter – ZTA (EBV) inhibition in EBNA-1 counter-screen. ZTA-DNA binding, fluorescence polarization. inhibition, % at 11 µM. 320,000 compounds, 0.15% hits. AID 2234; in the data active = inhibition above about 33%
HCV NS3 hel inh – blocks Hepatitis C virus NS3 helicase unwinding | inhibition, % at 10.9 µM | 290,000 compounds, 0.56% hits | NS3 helicase DNA unwinding, Cy5 molecular beacon fluorescence;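 active = inhibition above the mean of all tested compounds plus 3 SD, set per campaign, cut at about 35% in these data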;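 also: 0% = DMSO wells and 100% = thioflavine S control wells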
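System: HCV NS3 helicase fragment; control set: DMSO and thioflavine S; technique: Cy5 fluorescence at 0 and 60 min, beacon hairpin quenching; reagent: beacon DNA duplex substrate plus ATP; replicates: singlicate; schedule: 1 h reaction at 25 °C, ATP-initiated; medium: MOPS buffer pH 6.5 with MgCl2, DTT, Tween20, BSA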
core dimer inh – blocks dimerization of HCV core protein; TR-FRET GST/Flag-core106 dimerization, 1536-well; inhibition, % at 5 µM; 300,000 compounds, 0.33% hits; AID 1899;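 active = inhibition above the mean of all tested compounds plus 3 SD, set per screening campaign, cut at about 45% in these data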
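Assay system: GST-tagged and Flag-tagged HCV core protein residues 1-106 / Times: compound-protein-antibody incubation 4 h at 22.5 °C / Signal: time-resolved FRET, ex 340 nm, em 617 and 671 nm / Evaluation: % inhibition based on acceptor/donor emission ratio / Benchmarks: wells lacking GST-core106 and wells with excess unlabelled core106 / Repeats: singlicate, one well per compound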
EBV gp42 block – EBV gp42 inhibition. 220,000 compounds, 0.42% hits. AID 1085. inhibition, % (tested at 21.74 µM). Fluorescence polarization binding assay, mP read-out; in the data active = inhibition above about 50%
Target sequence (Q1HVG2 whole entry, looked up): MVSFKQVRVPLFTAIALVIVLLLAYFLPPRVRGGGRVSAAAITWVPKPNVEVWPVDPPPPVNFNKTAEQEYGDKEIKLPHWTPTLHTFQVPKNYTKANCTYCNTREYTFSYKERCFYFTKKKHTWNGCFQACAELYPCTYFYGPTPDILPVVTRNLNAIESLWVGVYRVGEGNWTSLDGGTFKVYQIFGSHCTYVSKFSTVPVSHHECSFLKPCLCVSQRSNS
GPR7 antag – human neuropeptides B/W receptor 1 antagonism | P48145 | GPR7-expressing cells, fluorescence antagonist assay | inhibition, % at 4.4 µM | 290,000 compounds, 1.1% hits | AID 1861; in the data active = inhibition above about 16%, passing the limit was not always enough;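 also: cells stimulated with the agonist NPW; 0% = agonist with vehicle and 100% = vehicle without agonist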
Target sequence (P48145 whole entry, looked up): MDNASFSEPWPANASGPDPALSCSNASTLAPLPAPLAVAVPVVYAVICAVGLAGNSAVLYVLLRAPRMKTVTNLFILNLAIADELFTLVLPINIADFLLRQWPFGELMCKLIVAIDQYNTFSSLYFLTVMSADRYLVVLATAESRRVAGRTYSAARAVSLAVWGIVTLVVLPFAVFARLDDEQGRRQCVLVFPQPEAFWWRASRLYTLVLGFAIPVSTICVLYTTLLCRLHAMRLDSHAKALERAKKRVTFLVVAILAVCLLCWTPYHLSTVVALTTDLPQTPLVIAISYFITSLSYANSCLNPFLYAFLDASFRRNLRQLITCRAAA
GPR7 antag cf – confirmation of human GPR7 antagonists; shares compounds with GPR7 antag; GPR7-expressing cells, calcium fluorescence antagonist mode; inhibition, % at 4.4 µM; 2,400 compounds, 52% hits; AID 1952; in the data active = inhibition above about 24%;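 also: stimulated with the GPR7 agonist NPW; 0% = agonist plus vehicle and 100% = vehicle alone without agonist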
MCHR1 antagonist – antagonizes human MCHR1, a GPR7 antagonist counter-screen; inhibition, % at 4.4 µM; 2,400 compounds, 62% hits; MCHR1-expressing cells, fluorescence antagonist assay; AID 2148; shares compounds with GPR7 antag; in the data active = inhibition above about 22%;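 also: 0% = vehicle with agonist and 100% = vehicle without agonist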
* marks the source's active call; other numbers are inactive results; . = no result given.

SMILES	EBNA-1 inhibitor	ZTA counter	HCV NS3 hel inh	core dimer inh	EBV gp42 block	GPR7 antag	GPR7 antag cf	MCHR1 antagonist
COc1ccc(/C=C2\CCc3ccccc3C2=O)cc1O	-9	-8	-11	17	.	25*	30*	34*
COc1ccc(-n2c(-c3ccc(Cl)cc3)c[n+]3c2CCc2ccccc2-3)cc1	-12	1	-27	0	-5	31*	33*	35*
O=C(CCN1C(=O)/C(=C/c2ccco2)SC1=S)Nc1ccc(C(=O)O)c(O)c1	-5	27	12	4	.	-13	.	.
Cc1nc2ccccc2n1/N=C/c1ccc([N+](=O)[O-])s1	-3	-5	0	-9	-20	-6	.	.
O=C(Nc1ccc2c(c1)oc1ccccc12)c1ccc2c(c1)OCO2	6	-11	-7	-6	-4	-11	.	.
CCC(C)(C)c1ccc(OCCCC[n+]2cccc(C)c2)c(C(C)(C)CC)c1	.	.	-68	.	3	21*	78*	90*
CCN(CC)CC(O)COc1ccccc1C(=O)CCc1ccccc1 (centres undefined)	-4	-4	-7	3	.	3	.	.
COc1cc(/C=C2\S/C(=N/S(=O)(=O)c3ccc(C)cc3)NC2=O)c([N+](=O)[O-])cc1OC	9	21	2	-2	-7	-9	.	.
Cn1cccc1C(=O)NC(=O)COC(=O)CNC(=O)CNC(=O)c1ccc(Cl)cc1Cl	-21	-11	13	21	11	27*	8	1
COC(=O)C(/C=N/OCc1ccc([N+](=O)[O-])cc1)NC(=O)c1cccc(Cl)c1 (centres undefined)	-2	0	9	-2	-14	38*	65*	50*
Cc1cc(C)n(-c2ccc(Cl)c(C(=O)Nc3ccc(OC(F)(F)F)cc3)n2)n1	6	-1	-2	-2	-15	-12	.	.
COc1ccc([N+](=O)[O-])cc1N(CC(O)CN(CC(C)C)CC(C)C)S(=O)(=O)c1ccccc1 (centres undefined)	-1	1	-14	9	-29	34*	45*	54*
COc1ccccc1C1(O)CCN(CC(=O)Nc2c(C)nn(C)c2C)CC1	7	7	10	6	-7	27*	0	8
O=C(COC(=O)[C@H](Cc1ccccc1)NC(=O)c1cccs1)Nc1ccccc1C(F)(F)F	-2	6	0	7	-19	23*	39*	32*
c1ccc(CCc2nn3c(Cn4cnc5ccccc54)nnc3s2)cc1	1	10	9	4	-4	23*	18	28*
CSc1nsc(SC)c1C(=O)N1CCN(S(=O)(=O)c2ccc(C)cc2)C1C(C)C (centres undefined)	-4	12	3	7	-6	27*	17	46*
O=c1cc(O)c2ccc(O)cc2o1	-9	-1	0	-2	5	4	.	.
N#Cc1c(NC(=O)/C=C/c2ccco2)sc2c1CCCC2	-1	13	34	4	-17	10	.	.
O=C(NCCNC(=O)c1ccccc1F)c1ccco1	-1	11	-2	0	.	-13	.	.
CC1Sc2ccc(S(=O)(=O)N3CCC(C(=O)Nc4ccc(Cl)cc4)CC3)cc2NC1=O (centres undefined)	8	2	-10	11	.	61*	68*	70*
S=C(NCCc1cccc(Cl)c1)NCc1ccccc1	.	.	-11	.	.	23*	14	20
CCOC(=O)c1cnc(-n2nc(C)cc2C)nc1NC1CCCCC1	5	-1	-5	18	4	28*	77*	73*
COc1cccc2c1O/C(=N\O)C(C(=O)Nc1cccc(Br)c1)C2 (centres undefined)	.	.	15	.	.	-5	.	.
CCCN1CCC(NC(=O)C2CCN(C(C)=O)CC2)CC1	-14	-6	-1	-2	.	-15	.	.
Cn1c(Cc2ccccc2)nnc1SCC(=O)NC1CCCC1	-7	-5	17	-7	.	39*	-10	-4
SMILES	EBNA-1 inhibitor	ZTA counter	HCV NS3 hel inh	core dimer inh	EBV gp42 block	GPR7 antag	GPR7 antag cf	MCHR1 antagonist
CCOC(=O)c1cnc(-n2nc(C)cc2C)nc1NC	-6	-4	2	-3	-10	-11	.	.
COc1cc(NS(=O)(=O)c2cc3[nH]c(=O)c(=O)[nH]c3cc2C)cc(OC)c1OC	-21	3	13	12	.	43*	4	5
CCCc1cc(=O)oc2c(CN3CCCC3)c(O)ccc12	-6	-6	-5	5	-17	-3	.	.
O=C(Nc1ccc([N+](=O)[O-])cc1)Nc1ccc(OC(F)F)c(Cl)c1	-4	1	9	-1	11	23*	72*	75*
CC(=O)c1ccc(N2CCN(c3ncccn3)CC2)c([N+](=O)[O-])c1	-26	13	7	-7	.	35*	13	18
COCCCn1c(=S)[nH]c2sc3c(c2c1=O)CCCC3	1	-6	11	-9	.	8	.	.
COCc1ccc(C(=O)N(C)CC2CCCN(CCc3ccccc3F)C2)o1 (centres undefined)	0	-13	8	-11	.	-6	.	.
Cc1ccc(S(=O)(=O)NCc2ccccc2)s1	7	-13	0	-7	.	2	.	.
O=C(Nc1ccccc1[N+](=O)[O-])C1COc2ccccc2O1 (centres undefined)	-1	15	-7	2	.	-12	.	.
CC(C)CCNC(=O)c1ccc(OC2CCN(S(=O)(=O)N(C)C)CC2)cc1	4	-5	-5	-3	-13	25*	22	14
CCCC(=O)N(CCN(Cc1ccccc1)C(=O)CCC)Cc1ccccc1	2	0	-11	7	0	31*	43*	31*
O=C(CSc1nnc(Cc2ccccc2)n1Cc1ccco1)NC1CCCC1	-7	6	9	0	-14	33*	26*	13
CSc1nsc(SC)c1C(=O)N1CCN(S(=O)(=O)c2ccc(C)cc2)C1C (centres undefined)	6	-1	-2	6	3	-1	.	.
CC(C)N1C(=O)CCC1C(=O)NCc1ccco1 (centres undefined)	4	13	0	1	-4	-14	.	.
COc1ccc(CC(=O)Nc2cccc(/C(C)=N/NC(=O)C3(C)CC3(Br)Br)c2)cc1 (centres undefined)	8	-9	-26	13	.	-14	.	.
CO/N=C/CC(=O)c1cnc(-c2ccccc2)s1	-4	1	28	6	-26	2	.	.
O=[N+]([O-])c1c(Nc2ccc(O)cc2)cc(Cl)c2nonc12	7	-1	-30	19	.	83*	94*	102*
C=CCCC(=O)NC1CC(C)(C)Cc2c1cnn2-c1ccc(OC)cc1 (centres undefined)	-2	28	4	1	.	26*	1	-1
